In one test the target is Glutamate NMDA receptor. The experiment in a line: Inhibition of [3H]MK-801 binding to N-methyl-D-aspartate glutamate receptor in rat brain cortical membranes. It is filed as cell membranes, Membrane.
Test [1] relates to Mus musculus. The test is described as follows: Effective dose at which half of the mice were protected against the lethality induced by 200 mg/kg NMDA. It is filed as functional. The settings on record: read-out: ID50 (the source's name). Summed up:
(§1)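 Male mice (20 to 30 g), groups of five, given test compound s.c. (0.01 mL/g) at different doses; NMDA 200 mg/kg i.p. 15 min later. Each mouse observed 20 min in an individual jar; percentage dying recorded. ID50 from log-probit analysis of four doses, or mean ± SEM of up to four independent experiments.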

The next test deals with Mu-type opioid receptor (Rattus norvegicus, UniProt P33535). The test is described as follows: Inhibition of [3H]dihydromorphine binding to opioid receptor mu 1 in rat brain cortical membranes. It is filed as cell membranes, Membrane. The essentials:
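Rat brain without cerebellum membranes incubated 30 min at 25 °C with 0.5 nmol/L [3H]dihydromorphine. Binding stopped by rapid filtration; filter radioactivity counted by scintillation. Ki from computer-aided curve fitting.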

Test [2] deals with Mus musculus. The test is described as follows: The ID50 values represent the effective dose at which half of the mice were protected against the lethality induced by 200 mg/kg NMDA. It is filed as functional. Conditions: read-out: ID50 (the source's name). Summed up:
as §1

Test [3] has as its system Mus musculus. The test is described as follows: The ID50 value represent the effective dose at which half of the mice were protected against the lethality induced by 200 mg/kg NMDA. It is filed as functional. The settings on record: read-out: ID50 (the source's name). Summed up:
as §1

Sequence of Mu-type opioid receptor (P33535 whole entry): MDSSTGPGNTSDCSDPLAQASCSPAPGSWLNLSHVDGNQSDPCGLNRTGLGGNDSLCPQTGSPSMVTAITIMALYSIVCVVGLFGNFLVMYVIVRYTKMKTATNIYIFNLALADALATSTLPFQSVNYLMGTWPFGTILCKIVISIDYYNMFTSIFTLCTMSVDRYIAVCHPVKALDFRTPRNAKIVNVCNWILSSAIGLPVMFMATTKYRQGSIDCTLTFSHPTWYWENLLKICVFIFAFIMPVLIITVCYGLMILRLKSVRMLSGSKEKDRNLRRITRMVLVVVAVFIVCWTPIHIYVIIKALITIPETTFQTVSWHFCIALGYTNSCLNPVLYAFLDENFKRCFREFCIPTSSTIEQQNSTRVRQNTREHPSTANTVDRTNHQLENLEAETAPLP

`CO[C@H](C)CN1CC[C@]2(C)c3c(O)cccc3C[C@H]1C2(C)C` came in with a Ki on Glutamate NMDA receptor of 364 nM.

For the molecule `CO[C@H](C)CN1CC[C@@]2(C)c3cc(O)ccc3C[C@@H]1C2(C)C`, the ED50 in the test on Mus musculus [1] was 0.7 mg/kg. The Ki on Glutamate NMDA receptor is 12.4 nM; on Mu-type opioid receptor, 108 nM.

As for `CC[C@@H](CN1CC[C@]2(C)c3cc(O)ccc3C[C@@H]1[C@H]2C)OC`, the ED50 with Mus musculus [1] was determined as 0.3 mg/kg. The molecule also yielded a Ki at Glutamate NMDA receptor of 66 nM.

As to `CO[C@@H](C)CN1CC[C@@]2(C)c3cc(O)ccc3C[C@@H]1C2(C)C`, in the test on Mus musculus [1], the ED50 was determined as 0.2 mg/kg. The Ki on Glutamate NMDA receptor amounted to 5.6 nM; at Mu-type opioid receptor, 1.6 nM.

Take `CO[C@@H](C)CN1CC[C@]2(C)c3cc(O)ccc3C[C@H]1C2(C)C`: the ED50 with Mus musculus [1] is over 30 mg/kg. Besides, the Ki on Glutamate NMDA receptor is 50400 nM; on Mu-type opioid receptor, 6020 nM.

For the molecule `C=CCN1CC[C@]2(C)c3cc(O)ccc3C[C@@H]1[C@@H]2C`, the ED50 in the test on Mus musculus [1] was over 30 mg/kg. The molecule further yielded a Ki at Glutamate NMDA receptor of 1500 nM.

As to `CO[C@H](C)CN1CC[C@@]2(C)c3c(O)cccc3C[C@@H]1C2(C)C`, the ED50 in the test with Mus musculus [1] worked out at 0.5 mg/kg. Besides, the Ki turned out to be 34 nM at Glutamate NMDA receptor and 11400 nM at Mu-type opioid receptor.

Turning to `CO[C@H](C)CN1CC[C@]2(C)c3cc(O)ccc3C[C@H]1C2(C)C`, the Ki on Glutamate NMDA receptor amounted to 13900 nM; at Mu-type opioid receptor it was 14000 nM.

Turning to `C=CCN1CCC2(C)c3c(O)cccc3CC1C2(C)C` (configuration not stated), the ED50 in the test with Mus musculus [1] was found to be 1.7 mg/kg. This molecule also displayed a Ki at Glutamate NMDA receptor of 106 nM.

In the case of `C=CCN1CCC2(C)c3ccc(O)cc3CC1C2(C)C` (configuration not stated), in the test on Mus musculus [1], the ED50 came out at 5 mg/kg. This molecule also displayed a Ki on Glutamate NMDA receptor of 99 nM.

Regarding `CO[C@H](C)CN1CC[C@]2(C)c3cc(O)ccc3C[C@@H]1[C@H]2C`, the ED50 with Mus musculus [1] came to 0.9 mg/kg. In addition, the Ki at Glutamate NMDA receptor amounted to 195 nM; on Mu-type opioid receptor, 212 nM.

Regarding `CO[C@@H](C)CN1CC[C@@]2(C)c3cc(O)ccc3C[C@H]1[C@@H]2C`, at Glutamate NMDA receptor, the Ki was over 100000 nM.

The molecule `C[C@@H]1[C@H]2Cc3ccc(O)cc3[C@@]1(C)CCN2C[C@@H](C)O` gave a Ki on Glutamate NMDA receptor of 425 nM.

For `CCCN1CC[C@@]2(C)c3cc(O)ccc3C[C@H]1[C@H]2C`, the ED50 in the test on Mus musculus [1] was over 30 mg/kg. Also, the Ki on Glutamate NMDA receptor was 2850 nM.

As for `CO[C@H](C)CN1CC[C@@]2(C)c3cc(O)ccc3C[C@H]1[C@@H]2C`, the ED50 in the test on Mus musculus [1] is over 30 mg/kg. Further, the Ki at Glutamate NMDA receptor worked out at 76600 nM; on Mu-type opioid receptor, 34800 nM.

Molecule `CCC[C@H](CN1CC[C@]2(C)c3cc(O)ccc3C[C@@H]1[C@H]2C)OC` had a Ki on Glutamate NMDA receptor of 1840 nM.

For the molecule `CS[C@H](C)CN1CC[C@]2(C)c3cc(O)ccc3C[C@@H]1[C@H]2C`, the Ki was found to be 406 nM on Glutamate NMDA receptor and 236 nM at Mu-type opioid receptor.

`CO[C@@H](C)CN1CC[C@]2(C)c3cc(O)ccc3C[C@@H]1[C@@H]2C`: in the test on Mus musculus [1], the ED50 was determined as 2.3 mg/kg. For the same molecule, the results for the Ki at Glutamate NMDA receptor and at Mu-type opioid receptor were 234 nM and 1 nM, respectively.

Turning to `CO[C@@H](C)CN1CC[C@@]2(C)c3ccc(O)cc3C[C@@H]1C2(C)C`, in the test with Mus musculus [1], the ED50 was 2.1 mg/kg. In addition, the Ki on Glutamate NMDA receptor amounted to 7.1 nM; on Mu-type opioid receptor, 18.2 nM.

Take `COCCCN1CC[C@]2(C)c3cc(O)ccc3C[C@@H]1[C@@H]2C`: at Glutamate NMDA receptor, the Ki turned out to be 991 nM. Further, the ED50 in the test on Mus musculus [2] is over 30 mg/kg.

Turning to `CS[C@@H](C)CN1CC[C@]2(C)c3cc(O)ccc3C[C@@H]1[C@@H]2C`, the ED50 with Mus musculus [1] came to 1.7 mg/kg. Also, the Ki came to 223 nM on Glutamate NMDA receptor and 3.2 nM at Mu-type opioid receptor.

As to `C=CCN1CCC2(C)c3cccc(O)c3CC1C2(C)C` (configuration not stated), the ED50 in the test on Mus musculus [1] is 10.4 mg/kg. In addition, the Ki at Glutamate NMDA receptor came to 630 nM.

Regarding `CO[C@H](C)CN1CC[C@]2(C)c3ccc(O)cc3C[C@H]1C2(C)C`, the Ki on Glutamate NMDA receptor came to 545 nM.

Turning to `C=CCN1CC[C@@]2(C)c3cc(O)ccc3C[C@H]1[C@H]2C`, the ED50 with Mus musculus [1] came to 8.2 mg/kg. On Glutamate NMDA receptor, this molecule showed a Ki of 1210 nM.

Molecule `CCCN1CC[C@]2(C)c3cc(O)ccc3C[C@@H]1[C@H]2C` came in with a Ki at Glutamate NMDA receptor of 373 nM.

`CCO[C@H](C)CN1CC[C@]2(C)c3cc(O)ccc3C[C@@H]1[C@H]2C`: affinity on Glutamate NMDA receptor was put at a Ki of 1290 nM. Against the preceding molecule, the Ki is about 3.5-fold higher.

For the molecule `CCCN1CC[C@]2(C)c3cc(O)ccc3C[C@@H]1[C@@H]2C`, the ED50 in the test on Mus musculus [1] is over 30 mg/kg. Besides, the Ki on Glutamate NMDA receptor worked out at 588 nM.

As to `CO[C@H](C)CN1CC[C@@]2(C)c3ccccc3C[C@@H]1C2(C)C`, the Ki at Glutamate NMDA receptor is 29.9 nM; on Mu-type opioid receptor it was 42300 nM. In the test with Mus musculus [3], the ED50 amounted to 6.8 mg/kg.

With `CO[C@@H](C)CN1CC[C@]2(C)c3cc(O)ccc3C[C@@H]1[C@H]2C`, the ED50 with Mus musculus [1] was determined as 0.6 mg/kg. Further, the Ki on Glutamate NMDA receptor stood at 35.7 nM; at Mu-type opioid receptor it was 3.5 nM.

For `CO[C@H](C)CN1CC[C@@]2(C)c3ccc(O)cc3C[C@@H]1C2(C)C`, in the test on Mus musculus [1], the ED50 stood at 0.4 mg/kg. The Ki at Glutamate NMDA receptor is 4.5 nM; at Mu-type opioid receptor, 3400 nM.

With `CO[C@@H](C)CN1CC[C@@]2(C)c3c(O)cccc3C[C@@H]1C2(C)C`, the ED50 in the test with Mus musculus [1] amounted to 0.8 mg/kg. Moreover, the Ki on Glutamate NMDA receptor stood at 15 nM; on Mu-type opioid receptor, 20.9 nM.

Turning to `CC[C@H](CN1CC[C@]2(C)c3cc(O)ccc3C[C@@H]1[C@H]2C)OC`, in the test with Mus musculus [1], the ED50 is 3 mg/kg. For the same molecule, the Ki on Glutamate NMDA receptor turned out to be 557 nM.

In the case of `CS[C@@H](C)CN1CC[C@]2(C)c3cc(O)ccc3C[C@@H]1[C@H]2C`, in the test with Mus musculus [1], the ED50 was found to be 2.1 mg/kg. Moreover, the Ki on Glutamate NMDA receptor is 83 nM; at Mu-type opioid receptor, 97 nM.

In the case of `CCO[C@@H](C)CN1CC[C@]2(C)c3cc(O)ccc3C[C@@H]1[C@@H]2C`, the Ki at Glutamate NMDA receptor was 1150 nM.

Regarding `CO[C@H](C)CN1CC[C@]2(C)c3cc(O)ccc3C[C@@H]1[C@@H]2C`, in the test with Mus musculus [1], the ED50 stood at 7.2 mg/kg. Moreover, the Ki was 248 nM at Glutamate NMDA receptor and 146 nM at Mu-type opioid receptor.

In turn, `CCO[C@@H](C)CN1CC[C@]2(C)c3cc(O)ccc3C[C@@H]1[C@H]2C` showed a Ki on Glutamate NMDA receptor of 1260 nM. This counts as single-digit micromolar.

`CO[C@@H](C)CN1CC[C@]2(C)c3ccc(O)cc3C[C@H]1C2(C)C`: the ED50 in the test with Mus musculus [1] stood at 81 mg/kg. The values for the Ki on Glutamate NMDA receptor and at Mu-type opioid receptor were 685 nM and 1340 nM, respectively.

On to `C=CCN1CCC2(C)c3cc(O)ccc3CC1C2(C)C` (configuration not stated), for which the ED50 with Mus musculus [1] came out at 4.7 mg/kg. The affinity on Glutamate NMDA receptor, expressed as Ki, was 380 nM.

Turning to `COC(C)(C)CN1CC[C@]2(C)c3cc(O)ccc3C[C@@H]1[C@@H]2C`, the ED50 with Mus musculus [1] was 2.9 mg/kg. Also, the Ki on Glutamate NMDA receptor stood at 281 nM; on Mu-type opioid receptor it was 5.6 nM.

`CCC[C@@H](CN1CC[C@]2(C)c3cc(O)ccc3C[C@@H]1[C@H]2C)OC` displayed a Ki at Glutamate NMDA receptor of 490 nM.

Turning to `CS[C@H](C)CN1CC[C@]2(C)c3cc(O)ccc3C[C@@H]1[C@@H]2C`, the inhibitory constant (Ki) on Glutamate NMDA receptor stood at 1090 nM; at Mu-type opioid receptor, 7.7 nM.

On to `CO[C@@H](C)CN1CC[C@@]2(C)c3cc(O)ccc3C[C@H]1[C@H]2C`, for which the ED50 in the test with Mus musculus [1] was over 30 mg/kg. In addition, the values for the Ki at Glutamate NMDA receptor and on Mu-type opioid receptor were 22000 nM and 5300 nM, respectively.

As for `CO[C@H](C)CN1CC[C@@]2(C)c3cc(O)ccc3C[C@H]1[C@H]2C`, the ED50 with Mus musculus [1] was over 30 mg/kg. Also, the Ki is 9550 nM at Glutamate NMDA receptor and 18400 nM at Mu-type opioid receptor.

On Glutamate NMDA receptor, `CCO[C@H](C)CN1CC[C@]2(C)c3cc(O)ccc3C[C@@H]1[C@@H]2C` came in with a Ki of 1840 nM.

In the case of `CO[C@@H](C)CN1CC[C@@]2(C)c3ccccc3C[C@@H]1C2(C)C`, the ED50 with Mus musculus [1] turned out to be 23 mg/kg. For the same molecule, the figures for the Ki on Glutamate NMDA receptor and at Mu-type opioid receptor were 15.8 nM and 144 nM, respectively.

As for `COC(C)(C)CN1CC[C@]2(C)c3cc(O)ccc3C[C@@H]1[C@H]2C`, the ED50 in the test on Mus musculus [1] was determined as 5.5 mg/kg. Further, on Glutamate NMDA receptor, the Ki came to 221 nM.

Regarding `CCCN1CC[C@@]2(C)c3cc(O)ccc3C[C@H]1[C@@H]2C`, the Ki on Glutamate NMDA receptor turned out to be 43600 nM. This lies in the double-digit micromolar range.

A word on the Ki: it is the dissociation constant of the complex between target and ligand, obtained from inhibition or displacement. Low values mean higher affinity, high ones lower affinity.

The values above are taken from ChEMBL document CHEMBL1130212, “Synthesis and structure-activity relationships of 6,7-benzomorphan derivatives as antagonists of the NMDA receptor-channel complex” (J Med Chem, 1997).
